Source: ChEMBL document CHEMBL3351470, “Synthesis and Structure-Activity Relationships of α-Amino-γ-lactone Ketolides: A Novel Class of Macrolide Antibiotics” (2014)
≈ marks a conversion by molar mass, not a printed value.

Tests used:
Type in all cases: functional
[1] = system: Staphylococcus aureus; assay: Antibacterial activity against erythromycin-susceptible Staphylococcus aureus by agar microdilution method
Outline: (§1)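 Strains from an in-house culture collection (Pliva Research Institute). MIC determined by agar microdilution following NCCLS standards and reported in μg/mL. Erythromycin-susceptible strains are listed as Ery-S; the panel also includes inducibly resistant (iMLS), constitutively resistant (MLSB) and efflux-resistant (M) strains.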

[2] = system: Staphylococcus aureus; assay: Antibacterial activity against macrolide lincosamide- streptogramin B inducibly-resistant Staphylococcus aureus by agar microdilution method
Outline: (§2)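 Agar microdilution MIC following NCCLS standards; strains taken from the Pliva Research Institute culture collection. Panel grouped by phenotype: erythromycin-susceptible, inducibly MLS-resistant (iMLS), constitutively MLSB-resistant and efflux-resistant (M). Azithromycin, telithromycin and cethromycin tested alongside as references. MIC reported in μg/mL.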

[3] = system: Staphylococcus aureus; assay: Antibacterial activity against macrolide lincosamide- streptogramin B-resistant Staphylococcus aureus by agar microdilution method; outline: as §2
[4] = system: Streptococcus pneumoniae; assay: Antibacterial activity against erythromycin-susceptible Streptococcus pneumoniae by agar microdilution method; outline: as §1
[5] = system: Streptococcus pneumoniae; assay: Antibacterial activity against macrolide lincosamide- streptogramin B inducibly-resistant Streptococcus pneumoniae by agar microdilution method; outline: as §2
[6] = system: Streptococcus pneumoniae; assay: Antibacterial activity against efflux-resistant Streptococcus pneumoniae by agar microdilution method; outline: as §2
[7] = system: Streptococcus pyogenes; assay: Antibacterial activity against erythromycin-susceptible Streptococcus pyogenes by agar microdilution method; outline: as §1
[8] = system: Streptococcus pyogenes; assay: Antibacterial activity against macrolide lincosamide- streptogramin B inducibly-resistant Streptococcus pyogenes by agar microdilution method; outline: as §2
[9] = system: Streptococcus pyogenes; assay: Antibacterial activity against efflux-resistant Streptococcus pyogenes by agar microdilution method; outline: as §2
[10] = system: Haemophilus influenzae; assay: Antibacterial activity against Haemophilus influenzae by agar microdilution method; outline: as §1

SMILES | MIC [1] [µg/mL] | MIC [2] [µg/mL] | MIC [3] [µg/mL] | MIC [4] [µg/mL] | MIC [5] [µg/mL] | MIC [6] [µg/mL] | MIC [7] [µg/mL] | MIC [8] [µg/mL] | MIC [9] [µg/mL] | MIC [10] [µg/mL]
CC[C@H]1OC(=O)[C@H](C)C(=O)[C@H](C)[C@@H](O[C@@H]2O[C@H](C)C[C@H](N(C)C)[C@H]2O)[C@](C)(OC)C[C@@H](C)C(=O)[C@H](C)[C@H]2C(NC(=O)CCc3ccccn3)C(=O)O[C@@]21C (some centres undefined) | 4 (≈ 5.26 µM) | 4 (≈ 5.26 µM) | > 64 | ≤ 0.125 | 2 (≈ 2.63 µM) | 2 (≈ 2.63 µM) | ≤ 0.125 | 32 (≈ 42.1 µM) | 4 (≈ 5.26 µM) | 16 (≈ 21.1 µM)
CC[C@H]1OC(=O)[C@H](C)C(=O)[C@H](C)[C@@H](O[C@@H]2O[C@H](C)C[C@H](N(C)C)[C@H]2O)[C@](C)(OC)C[C@@H](C)C(=O)[C@H](C)[C@H]2C(NC(=O)CCc3ccc4ccccc4c3)C(=O)O[C@@]21C (some centres undefined) | 1 (≈ 1.24 µM) | 1 (≈ 1.24 µM) | > 64 | ≤ 0.125 | 2 (≈ 2.47 µM) | 2 (≈ 2.47 µM) | ≤ 0.125 | 4 (≈ 4.94 µM) | 8 (≈ 9.89 µM) | 2 (≈ 2.47 µM)
CC[C@H]1OC(=O)[C@H](C)C(=O)[C@H](C)[C@@H](O[C@@H]2O[C@H](C)C[C@H](N(C)C)[C@H]2O)[C@](C)(OC)C[C@@H](C)C(=O)[C@H](C)[C@H]2C(NC(=O)CCc3cnc4ccccc4c3)C(=O)O[C@@]21C (some centres undefined) | 1 (≈ 1.23 µM) | 1 (≈ 1.23 µM) | > 64 | ≤ 0.125 | 1 (≈ 1.23 µM) | 0.5 (≈ 0.617 µM) | ≤ 0.125 | 1 (≈ 1.23 µM) | 2 (≈ 2.47 µM) | 4 (≈ 4.94 µM)
CC[C@H]1OC(=O)[C@H](C)C(=O)[C@H](C)[C@@H](O[C@@H]2O[C@H](C)C[C@H](N(C)C)[C@H]2O)[C@](C)(OC)C[C@@H](C)C(=O)[C@H](C)[C@H]2C(NC(=O)CCc3cnc4c(OC)cccc4c3)C(=O)O[C@@]21C (some centres undefined) | 0.5 (≈ 0.595 µM) | 1 (≈ 1.19 µM) | > 64 | ≤ 0.125 | 0.25 (≈ 0.298 µM) | 0.25 (≈ 0.298 µM) | ≤ 0.125 | 0.5 (≈ 0.595 µM) | 0.25 (≈ 0.298 µM) | 1 (≈ 1.19 µM)
CC[C@H]1OC(=O)[C@H](C)C(=O)[C@H](C)[C@@H](O[C@@H]2O[C@H](C)C[C@H](N(C)C)[C@H]2O)[C@](C)(OC)C[C@@H](C)C(=O)[C@H](C)[C@H]2C(NC(=O)CCc3cnc4ccc(OC)cc4c3)C(=O)O[C@@]21C (some centres undefined) | 2 (≈ 2.38 µM) | 1 (≈ 1.19 µM) | > 64 | ≤ 0.125 | 0.5 (≈ 0.595 µM) | 0.5 (≈ 0.595 µM) | ≤ 0.125 | 0.25 (≈ 0.298 µM) | 0.5 (≈ 0.595 µM) | 1 (≈ 1.19 µM)
CC[C@H]1OC(=O)[C@H](C)C(=O)[C@H](C)[C@@H](O[C@@H]2O[C@H](C)C[C@H](N(C)C)[C@H]2O)[C@](C)(OC)C[C@@H](C)C(=O)[C@H](C)[C@H]2C(NC(=O)/C=C/CCc3cnc4ccccc4c3)C(=O)O[C@@]21C (some centres undefined) | 2 (≈ 2.39 µM) | 2 (≈ 2.39 µM) | > 64 | ≤ 0.125 | 8 (≈ 9.57 µM) | 1 (≈ 1.2 µM) | ≤ 0.125 | 8 (≈ 9.57 µM) | 4 (≈ 4.78 µM) | 8 (≈ 9.57 µM)
CC[C@H]1OC(=O)[C@H](C)C(=O)[C@H](C)[C@@H](O[C@@H]2O[C@H](C)C[C@H](N(C)C)[C@H]2O)[C@](C)(OC)C[C@@H](C)C(=O)[C@H](C)[C@H]2C(NC(=O)/C=C/CCc3cnc4c(OC)cccc4c3)C(=O)O[C@@]21C (some centres undefined) | 1 (≈ 1.15 µM) | 1 (≈ 1.15 µM) | > 64 | ≤ 0.125 | 2 (≈ 2.31 µM) | 2 (≈ 2.31 µM) | ≤ 0.125 | 0.5 (≈ 0.577 µM) | 2 (≈ 2.31 µM) | 1 (≈ 1.15 µM)
CC[C@H]1OC(=O)[C@H](C)C(=O)[C@H](C)[C@@H](O[C@@H]2O[C@H](C)C[C@H](N(C)C)[C@H]2O)[C@](C)(OC)C[C@@H](C)C(=O)[C@H](C)[C@H]2C(NC(=O)/C=C/CCc3cnc4ccc(OC)cc4c3)C(=O)O[C@@]21C (some centres undefined) | 2 (≈ 2.31 µM) | 2 (≈ 2.31 µM) | > 64 | ≤ 0.125 | 8 (≈ 9.24 µM) | 4 (≈ 4.62 µM) | ≤ 0.125 | 0.25 (≈ 0.289 µM) | 4 (≈ 4.62 µM) | 1 (≈ 1.15 µM)
CC[C@H]1OC(=O)[C@H](C)C(=O)[C@H](C)[C@@H](O[C@@H]2O[C@H](C)C[C@H](N(C)C)[C@H]2O)[C@](C)(OC)C[C@@H](C)C(=O)[C@H](C)[C@H]2C(NC(=O)CCCCc3cnc4ccccc4c3)C(=O)O[C@@]21C (some centres undefined) | 1 (≈ 1.19 µM) | 2 (≈ 2.39 µM) | > 64 | ≤ 0.125 | 8 (≈ 9.55 µM) | 4 (≈ 4.77 µM) | ≤ 0.125 | 8 (≈ 9.55 µM) | 16 (≈ 19.1 µM) | 16 (≈ 19.1 µM)
CC[C@H]1OC(=O)[C@H](C)C(=O)[C@H](C)[C@@H](O[C@@H]2O[C@H](C)C[C@H](N(C)C)[C@H]2O)[C@](C)(OC)C[C@@H](C)C(=O)[C@H](C)[C@H]2C(NC(=O)CCCCc3cnc4c(OC)cccc4c3)C(=O)O[C@@]21C (some centres undefined) | 1 (≈ 1.15 µM) | 1 (≈ 1.15 µM) | > 64 | ≤ 0.125 | 2 (≈ 2.3 µM) | 4 (≈ 4.61 µM) | ≤ 0.125 | 4 (≈ 4.61 µM) | 4 (≈ 4.61 µM) | 16 (≈ 18.4 µM)
CC[C@H]1OC(=O)[C@H](C)C(=O)[C@H](C)[C@@H](O[C@@H]2O[C@H](C)C[C@H](N(C)C)[C@H]2O)[C@](C)(OC)C[C@@H](C)C(=O)[C@H](C)[C@H]2C(NC(=O)CCCCc3cnc4ccc(OC)cc4c3)C(=O)O[C@@]21C (some centres undefined) | 1 (≈ 1.15 µM) | 2 (≈ 2.3 µM) | > 64 | ≤ 0.125 | 4 (≈ 4.61 µM) | 4 (≈ 4.61 µM) | ≤ 0.125 | 2 (≈ 2.3 µM) | 4 (≈ 4.61 µM) | 8 (≈ 9.22 µM)
CC[C@H]1OC(=O)[C@H](C)C(=O)[C@H](C)[C@@H](O[C@@H]2O[C@H](C)C[C@H](N(C)C)[C@H]2O)[C@](C)(OC)C[C@@H](C)C(=O)[C@H](C)[C@H]2C(NC(=O)CSc3cnc4ccccc4n3)C(=O)O[C@@]21C (some centres undefined) | ≤ 0.125 | 0.25 (≈ 0.302 µM) | > 64 | ≤ 0.06 | ≤ 0.125 | 0.25 (≈ 0.302 µM) | ≤ 0.06 | 0.25 (≈ 0.302 µM) | 0.25 (≈ 0.302 µM) | 0.5 (≈ 0.603 µM)
CC[C@H]1OC(=O)[C@H](C)C(=O)[C@H](C)[C@@H](O[C@@H]2O[C@H](C)C[C@H](N(C)C)[C@H]2O)[C@](C)(OC)C[C@@H](C)C(=O)[C@H](C)[C@H]2C(NC(=O)CNC(=O)CSc3cnc4ccccc4n3)C(=O)O[C@@]21C (some centres undefined) | ≤ 0.125 | 0.25 (≈ 0.282 µM) | > 64 | 0.25 (≈ 0.282 µM) | 0.5 (≈ 0.564 µM) | 0.5 (≈ 0.564 µM) | 0.25 (≈ 0.282 µM) | 1 (≈ 1.13 µM) | 0.5 (≈ 0.564 µM) | 2 (≈ 2.26 µM)
CC[C@H]1OC(=O)[C@H](C)C(=O)[C@H](C)[C@@H](O[C@@H]2O[C@H](C)C[C@H](N(C)C)[C@H]2O)[C@](C)(OCC=Cc2cnc3ccccc3c2)C[C@@H](C)C(=O)[C@H](C)[C@H]2NC(=O)O[C@@]21C [CETHROMYCIN] | ≤ 0.125 | 0.25 (≈ 0.326 µM) | > 64 | ≤ 0.06 | ≤ 0.125 | – | ≤ 0.06 | 1 (≈ 1.31 µM) | ≤ 0.125 | 2 (≈ 2.61 µM)
